Only some compounds are listed: those with a hit (about 3.9% of all), similar ones and a draw of the others.
M1 ag: human M1 muscarinic receptor agonists, primary screen, Fluo-8 calcium fluorescence, CHO-K1 cells, HTS; Muscarinic acetylcholine receptor M1 (Homo sapiens), P11229; CHO-K1 hM1, agonist mode; 0% DMSO, 100% acetylcholine EC100; activation, % at 3 µM; 360,000 compounds, 0.33% hits; AID 588814, 2011;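 active = activation above the run's mean compound activation plus 3 SD, cut at about 16% in these data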;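 also: peak over basal fluorescence ratio within a 140 s kinetic read after compound addition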
M1 PAM: human M1 muscarinic receptor positive allosteric modulators, primary screen, CHO-K1 cells, Fluo-8 calcium fluorescence, 1536-well; CHO-K1 hM1, ACh EC20; 0% = ACh EC20, 100% = maximal ACh; activation, % at 3 µM; 360,000 compounds, 0.088% hits; Muscarinic acetylcholine receptor M1 (Homo sapiens), P11229; in the data active = activation above about 19%, passing the limit was not always enough
CHRM1 antagonist: human M1 muscarinic receptor antagonists, primary screen, CHO-K1 cells, Fluo-8 calcium fluorescence, 1536-well | CHO-K1 hM1, ACh EC80 antagonist | inhibition, % at 3 µM | 360,000 compounds, 1.3% hits;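 active = percent inhibition above its own plate's cutoff, namely the mean of that plate's compound wells plus 3 SD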;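 also: peak over basal fluorescence ratio during 140 s after agonist addition; 0% = ACh EC80 plus DMSO and 100% = DMSO alone without agonist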
TAAR1 antagonist: human TAAR1 antagonists, primary screen, Fluo-8 calcium fluorescence, CHO RD-HGA16 cells; Trace amine-associated receptor 1 (Homo sapiens), Q96RJ0; antagonist; inhibition, % at 3 µM; 360,000 compounds, 1.5% hits; AID 624466, 2012;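 active = inhibition above a per-plate cutoff, the mean inhibition of test compounds on that plate plus 3 SD, cut at about 49% in these data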;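 also: 0% = DMSO plus EC80 beta-PEA response and 100% = DMSO alone without agonist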
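Material: CHO RD-HGA16 cells bearing hTAAR1; compound dosing: one-point dosing, 3 µM nominal final; schedule: dye loading 75 min at 37 °C, then 30 min room temperature; measured by: calcium fluorescence with Fluo-8; control set: vehicle and agonist controls; replication: n of 1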
HTR2A ag: mouse Htr2a agonists via beta-arrestin recruitment, primary screen, cell-based, luminescence. CHO-K1 mHTR2A beta-arrestin complementation; percent of 30 µM serotonin response. activation, % at 7.6 µM. 360,000 compounds, 0.66% hits. AID 624169, 2012;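 active = activation above a run cutoff, the mean activation of all tested compounds plus 3 SD, cut at about 14% in these data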;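 also: 0% = plate median of compound wells and 100% = 30 µM serotonin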
Target sequence (P35363 whole entry, looked up): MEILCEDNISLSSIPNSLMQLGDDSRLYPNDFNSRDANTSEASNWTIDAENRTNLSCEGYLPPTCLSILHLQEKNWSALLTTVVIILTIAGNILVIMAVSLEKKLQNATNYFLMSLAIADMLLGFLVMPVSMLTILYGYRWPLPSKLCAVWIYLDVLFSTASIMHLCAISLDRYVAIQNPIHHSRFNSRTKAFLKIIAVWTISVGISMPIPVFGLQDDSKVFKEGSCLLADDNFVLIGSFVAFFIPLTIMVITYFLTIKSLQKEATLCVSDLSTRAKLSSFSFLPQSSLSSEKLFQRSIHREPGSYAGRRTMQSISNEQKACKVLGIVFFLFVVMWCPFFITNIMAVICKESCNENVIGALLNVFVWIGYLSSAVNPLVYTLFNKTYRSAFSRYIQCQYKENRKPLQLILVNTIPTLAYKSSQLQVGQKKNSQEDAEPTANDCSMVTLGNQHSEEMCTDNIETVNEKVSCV
TAAR1 ag: human TAAR1 agonists, primary screen, Fluo-8 calcium fluorescence, CHO RD-HGA16 cells. Trace amine-associated receptor 1 (Homo sapiens), Q96RJ0. vehicle wells 0%, saturating PEA agonist 100%. activation, % at 3 µM. 360,000 compounds, 0.99% hits. AID 624467, 2012;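 active = activation above the mean activation of all test compounds in the run plus 3 SD, cut at about 38% in these data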
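Benchmarks: low control DMSO, high control PEA (EC100); System: CHO RD-HGA16 cells carrying human TAAR1 plus Gα16; Detection: Fluo-8 fluorescence, 5 s baseline then 140 s kinetic read; Schedule: 17-24 h plating, Fluo-8 75 min 37 °C, 30 min RT; Read-out basis: % activation from peak over basal fluorescence ratio, DMSO-to-PEA scaled.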
An asterisk follows results filed as active; / = not tested or not shown.

SMILES | M1 ag | M1 PAM | CHRM1 antagonist | TAAR1 antagonist | HTR2A ag | TAAR1 ag
O=C(Cn1cc2c(n1)CCCCC2)Nc1ccccc1Br | -4 | 4 | -7 | -23 | -4 | 7
O=C(c1ncc[nH]1)c1ccccc1C(=O)N1CCOCC1 | -4 | 9 | -10 | -9 | -3 | 4
CCOC(=O)C1CCN(C2=C(NS(=O)(=O)c3ccc(Cl)cc3)C(=O)c3ccccc3C2=O)CC1 | 30* | -14 | 12 | 31 | -1 | -2
CCOC(=O)C1CCCN(C(=O)c2cc3nc(-c4cccc(OC)c4)cc(C(F)(F)F)n3n2)C1 (stereo not drawn) | -3 | -20 | 27 | 63* | -4 | 6
CCC1(c2ccc(OC)cc2)NC(=O)N(CC(=O)N2CCc3ccccc32)C1=O (stereo not drawn) | 29* | -3 | 7 | 33 | -6 | 64*
CN1C[C@@H]2C(c3ccc(C(F)(F)F)cc3)C3(c4ccccc4)CC2(C3)[C@H]1c1ccccc1 (stereo partly drawn) | -6 | -5 | -6 | -14 | -2 | 7
Cc1ccsc1C1C(C#N)=C(N)N(N(C)C)C2=C1C(=O)CCC2 (stereo not drawn) | -5 | -1 | 39* | 2 | -3 | 1
O=C(CC1SC(=Nc2ccccc2)N(CCCO)C1=O)Nc1ccc(Cl)cc1 (stereo not drawn) | 1 | -10 | 30* | / | -3 | /
O=C(C1CCN(S(=O)(=O)c2cccc3nsnc23)CC1)N1CCCCC1 | -1 | 2 | -5 | 2 | -2 | 2
Cc1cc(=O)oc2cc(OCc3nnc(-c4ccccc4Br)o3)ccc12 | 5 | -12 | 3 | 22 | 1 | 43*
COc1ccccc1NC(=O)c1ccccc1-c1nc(-c2ccccc2OC)no1 | 0 | -11 | 29* | 51* | 0 | 16
COC(=O)c1cc(C(=O)OCC(=O)NC(=O)c2ccccc2)cc([N+](=O)[O-])c1 | -2 | 2 | 28* | -37 | 2 | 0
O=C(Oc1cccc2c(O)cccc12)c1ccco1 | 3 | 4 | 1 | -7 | 8 | 0
C[C@@H](NC(=O)/C(C#N)=C/c1ccc(O)c(O)c1)c1ccccc1 | 10 | 10 | -39 | -28 | -4 | 20
Cc1ccc(Nc2nc(-c3c(C)nc4ncccn34)cs2)cc1 | -4 | 5 | -9 | 9 | -9 | 14
O=[N+]([O-])c1c(NCCCO)cc(Sc2nc3ccccc3s2)c2nonc12 | -6 | -13 | 33* | / | -2 | /
Cc1ccc(C)c(-c2cc(C(=O)NNC(=S)NCC(C)C)c3ccccc3n2)c1 | -5 | -5 | 4 | 50* | -3 | 8
C=CCC1NS(=O)(=O)O[C@H](CCCC)[C@@H]1O (stereo partly drawn) | -5 | 2 | -1 | 10 | 6 | 7
COc1cc(=O)n(C)c2cc(N(C)C)ccc12 | -4 | 20* | -16 | 1 | 11 | 3
COc1cc(-c2cc(C(=O)N(C)Cc3ccccc3)c3ccccc3n2)cc(OC)c1OC | -5 | -11 | 22* | 47 | 8 | 5
CC(C)n1ncc2c(C(=O)N3CCN(Cc4ccc(Br)s4)CC3)cc(C3CC3)nc21 | -6 | 2 | -4 | -10 | 9 | -5
OCCNc1nc(-c2cccnc2)nc2ccccc12 | -8 | 3 | -3 | 14 | -4 | 2
COC(=O)[C@]12C[C@H](CC(=O)NCc3ccc(C)o3)C(=O)N(Cc3ccc4c(c3)OCO4)C1=C[C@H](C(C)(C)C)O[C@@H]2C | / | / | / | -20 | / | -1
CCOC(=O)c1c(CN2CCNCC2)nc2ccc(Cl)cc2c1-c1ccccc1 | -3 | -3 | 2 | -3 | -10 | 9
CC(NCC(O)COC1CCC(C(C)(C)C)CC1)c1ccccc1 (stereo not drawn) | -3 | -5 | 11 | 1 | 3 | 44*
SMILES | M1 ag | M1 PAM | CHRM1 antagonist | TAAR1 antagonist | HTR2A ag | TAAR1 ag
Cc1ccc(NC(=O)Nc2ccc3c(c2)N(C)C(=O)CS3)cc1C | 0 | -23 | 32* | 50* | -10 | 6
CCOc1ccc(CC(=O)N/N=C(\C)c2cccnc2)cc1 | -2 | -1 | 10 | -27 | -3 | 18
CCS(=O)(=O)N1CCC(C(=O)O)CC1 | -6 | -4 | 12 | 4 | -1 | 2
Cc1ccc(S(=O)(=O)CCC(=O)Nc2nc(C(C)(C)C)cs2)cc1 | -2 | -3 | 8 | 2 | -2 | 0
COC(=O)[C@]1(Cc2ccccc2)N[C@H](CN(C)C(=O)c2ccc(F)cc2)[C@@H]2C(=O)N(C)C(=O)[C@@H]21 | 4 | 27* | -23 | 2 | 3 | 1
CN1CCN(CC#CCn2c3ccccc3c3ccccc32)CC1 | -5 | -21 | 36* | -2 | -4 | 7
Cc1ccc(S(=O)(=O)N2CCCCC2)cc1NC(=O)COC(=O)c1ccccc1F | -4 | 8 | -4 | -21 | -4 | 2
O=C(NNS(=O)(=O)c1ccc2ccccc2c1)C1CCN(Cc2ccccc2)CC1 | -5 | -22 | 85* | -10 | -4 | 8
O=C(N[C@H](C(=O)N1CCC[C@H]1C(=O)NCCc1ccccc1Cl)C1CCCCC1)c1ccc(Cl)c(Cl)c1 | / | / | / | -1 | / | 4
COc1ccc(C2C(C(C)=O)=C(C)N=c3s/c(=C\c4ccco4)c(=O)n32)c(OC)c1 (stereo not drawn) | -5 | 6 | -4 | 3 | -2 | 9
CCOC(=O)C1=NN(C(=O)c2ccccc2)C(O)(c2ccc(C)cc2)C1 (stereo not drawn) | -3 | 5 | 2 | -14 | -1 | 38*
CC1CCCCN1CCNC(=O)CC1Oc2ccccc2NC1=O (stereo not drawn) | -13 | -24 | 36* | 2 | -4 | 1
C[C@H](NC(=O)c1nc[nH]c1C(=O)N1CCN(c2ccccc2)CC1)C(=O)OCc1ccccc1 | -4 | 2 | -5 | -13 | -3 | 6
CCSc1nc2sc3c(c2c(=O)n1-c1ccccc1)CCN(C)C3 | -8 | -17 | 22 | 3 | -2 | 1
COc1ccc(NC2=NCC(Cc3ccc(Br)cc3)S2)cc1 (stereo not drawn) | -10 | -26 | 79* | -7 | -2 | 23
CC(C)C(C(=O)Nc1ccncc1)c1ccc(Cl)cc1 (stereo not drawn) | 9 | 4 | -1 | 37 | -6 | 54*

High-throughput results as filed in PubChem BioAssay.
